F508del corr = correctors of CFTR F508del function in bronchial epithelial cells | AID 720511 | activity (quench increase), % at 7.58 µM | 0.36% of 350,000 active | CFBE cells, YFP halide quenching; stimulated with forskolin plus potentiator P3; % fluorescence drop versus neutral controls;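 active = mean added fluorescence quench of at least 8% versus neutral control, with both replicates also reaching 8%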;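 also: cells transiently co-express mutant CFTR-F508del with the halide-sensitive YFP; corrector assay measuring rescue of mutant channel to the surface after 24 h compound exposure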
Scp1 inh = inhibitors of human Scp-1 phosphatase; Q9GZU7; Recombinant Scp1, phosphopeptide, malachite green phosphate absorbance; inhibition, % at 20 µM; 0.88% of 340,000 active; AID 493091;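 active = inhibition above about 50% at 20 µM, limit read from the data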
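Assay system: SCP-1 catalytic fragment, aa 76-261 | Buffer or medium: Tris acetate buffer pH 5.5 with MgCl2 and Tween-20 | Compound: One concentration, 20 µM, with 1.0% DMSO | Also added: Phospho 17-mer peptide substrate | Signal: Absorbance at 630 nm | Incubation: 45 min enzyme reaction at room temperature | Measure: % inhibition of SCP-1 phosphate liberation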
STEP inh = STEP (human) phosphatase inhibition | 0.25% of 360,000 active | AID 588621 | inhibition, % at 20 µM | recombinant STEP, OMFP fluorogenic substrate, fluorescence | P54829;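 active = inhibition at 20 µM, scaled per plate between control wells, above about 37%, limit read from the data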
Target sequence (P54829 whole entry, looked up): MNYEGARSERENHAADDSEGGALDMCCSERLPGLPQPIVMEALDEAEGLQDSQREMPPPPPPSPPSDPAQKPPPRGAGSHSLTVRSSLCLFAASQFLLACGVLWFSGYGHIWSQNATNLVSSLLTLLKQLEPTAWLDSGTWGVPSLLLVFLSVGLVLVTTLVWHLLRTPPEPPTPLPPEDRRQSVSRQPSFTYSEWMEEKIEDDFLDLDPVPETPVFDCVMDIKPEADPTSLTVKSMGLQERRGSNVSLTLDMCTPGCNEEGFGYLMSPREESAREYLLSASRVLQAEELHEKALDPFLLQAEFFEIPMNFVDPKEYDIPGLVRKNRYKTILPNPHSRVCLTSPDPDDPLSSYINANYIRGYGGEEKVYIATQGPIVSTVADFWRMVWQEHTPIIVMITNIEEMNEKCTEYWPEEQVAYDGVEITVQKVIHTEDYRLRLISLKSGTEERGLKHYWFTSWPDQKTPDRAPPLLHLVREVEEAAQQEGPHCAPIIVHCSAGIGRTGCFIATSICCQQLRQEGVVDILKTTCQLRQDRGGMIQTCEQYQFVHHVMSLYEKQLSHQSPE
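Assay system: isolated STEP enzyme / Timing: 20 min at room temperature, dark / Doses: 20 µM, 1% DMSO / Technique: fluorescence intensity, excitation 480 nm, emission 540 nm / Reagent: fluorogenic phosphatase substrate OMFP at 25 µM final / Measure: percent inhibition scaled to no-enzyme and uninhibited-enzyme controls, plate-pattern corrected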
SUMO1-SIM PPI = SUMO1-SIM interaction modulation. P63165. SUMO1 binding to a labelled peptide, TR-FRET, 1 h. inhibition, % at 20 µM. 0.33% of 360,000 active; in the data active = inhibition above about 37%
DNMT1 inh = inhibitors of human DNMT1 | AID 588458 | inhibition (reported as % activation of signal), % at 10 µM | 0.83% of 360,000 active | P26358 | DNMT1 molecular beacon, Hinp1I cleavage, fluorescence; in the data active = inhibition above about 50%
LMPTP inh = LMPTP (human) inhibition; inhibition, % at 20 µM; 0.22% of 360,000 active; recombinant LMPTP-A, OMFP fluorogenic substrate, fluorescence intensity;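 active = compounds that cut the enzyme signal by at least half of the control window in the single-dose screen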
Target sequence (P24666 whole entry, looked up): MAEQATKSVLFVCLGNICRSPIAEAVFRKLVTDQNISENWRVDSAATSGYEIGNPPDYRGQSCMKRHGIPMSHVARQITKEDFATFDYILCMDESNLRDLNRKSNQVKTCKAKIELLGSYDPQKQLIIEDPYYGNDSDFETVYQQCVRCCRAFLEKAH
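Material: LMPTP-A; amount: 0.625 nM enzyme; doses: single 20 µM dose; times: reaction 50 min, room temperature, dark; technique: fluorescence intensity of OMFP turnover product; benchmarks: no-enzyme and uninhibited controls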
Scp1 confirm = Scp-1 (human) inhibition, single-dose confirmed | 61% of 2,500 active | AID 540281 | shares compounds with Scp1 inh | inhibition, % at 20 µM | recombinant SCP-1 catalytic domain, phosphate release, malachite green absorbance
MG interference = counter-screen for Scp-1 inhibitors: colorimetric interference. shares compounds with Scp1 inh. Colorimetric interference counterscreen, malachite green absorbance 630 nm. apparent inhibition (interference), % at 20 µM. AID 540313. 2,500 tested, under 10 active;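 also: compounds added after enzyme reaction finished so only phosphate colour detection is probed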
Scp1 DSF = binds human Scp-1, shifting its melting temperature; Recombinant SCP1, Sypro Orange thermal shift Tm; AID 540329; 25% of 1,500 active; thermal shift relative to vanadate control, % at 40 µM; shares compounds with Scp1 inh;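 active = substances whose mean melting-temperature shift, as a percentage of the reference inhibitor's shift, reaches about 5.3%, limit read from the data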
Each line names hits and unclear results; the compound was inactive in the other large screens (follow-up assays come after a bar, where shown). Only some compounds are listed: those with a hit (about 1.6% of all), similar ones and a draw of the others.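 The calls were made as follows, unless noted: active = inhibition of at least 30% at 20 µM; inactive = the rest.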

COc1ccccc1-c1nn2c(-c3ccco3)nnc2s1	Scp1 inh 51 | Scp1 confirm 60 | MG interference inactive | Scp1 DSF inactive
Fc1ccc(CSc2nc3ncc(Br)cc3[nH]2)cc1	Scp1 inh 59.4 (no result: F508del corr) | Scp1 confirm 69.5 | MG interference inactive | Scp1 DSF inactive
C[C@H](CO)N1C[C@H](C)[C@@H](CN(C)S(C)(=O)=O)Oc2ccc(NC(=O)Cc3cn(C)c4ccccc34)cc2CC1=O	none (no result: Scp1 inh, STEP inh, SUMO1-SIM PPI, DNMT1 inh, LMPTP inh)
Cc1c(NS(=O)(=O)c2cc(C(=O)NCCN(C)C)ccc2Cl)c(=O)n(-c2ccccc2)n1C	Scp1 inh 73.5 | Scp1 confirm 36.6 | MG interference inactive | Scp1 DSF inactive
C[C@@H]1CN([C@@H](C)CO)C(=O)Cc2cc(NC(=O)NC3CCCCC3)ccc2O[C@H]1CN(C)Cc1ccc(Cl)c(Cl)c1	none (no result: Scp1 inh, STEP inh, SUMO1-SIM PPI, DNMT1 inh, LMPTP inh)
C[C@H](CO)N1C[C@H](C)[C@@H](CN(C)C(=O)Nc2ccc3c(c2)OCO3)Oc2ccc(NC(=O)Nc3ccc(C(F)(F)F)cc3)cc2CC1=O	none (no result: Scp1 inh, STEP inh, SUMO1-SIM PPI, DNMT1 inh, LMPTP inh)
O=C(CCCN1C(=O)/C(=C\c2ccco2)SC1=S)Nc1ccc2ccccc2c1	none (no result: F508del corr)
COc1ccc2c3c(n(C)c2c1)[C@@H](CO)N(Cc1ccccc1F)CC31CCN(CC2CC2)CC1	none (no result: Scp1 inh, STEP inh, SUMO1-SIM PPI, DNMT1 inh, LMPTP inh)
C[C@@H]1CN([C@@H](C)CO)C(=O)c2cc(NC(=O)CCCN(C)C)ccc2O[C@H]1CN(C)Cc1ccc(Cl)c(Cl)c1	none (no result: Scp1 inh, STEP inh, SUMO1-SIM PPI, DNMT1 inh, LMPTP inh)
COCCCN(C(=O)c1cc2c(s1)CCC2)c1c(N)n(Cc2ccccc2)c(=O)[nH]c1=O	none (no result: F508del corr)
O=C(CCS(=O)(=O)c1ccc(Br)cc1)NC1CCCCCC1	Scp1 inh 70.2 | Scp1 confirm 68.6 | MG interference inactive | Scp1 DSF inactive
C[C@H](CO)N1C[C@H](C)[C@@H](CN(C)CC2CCOCC2)Oc2ncc(-c3cccc(F)c3)cc2C1=O	none (no result: Scp1 inh, STEP inh, SUMO1-SIM PPI, DNMT1 inh, LMPTP inh)
COc1cc(NC(=O)c2ccc3c(c2)C(=O)N(CCC(C)C)C3=O)c(C(=O)O)cc1OC	Scp1 inh 71.6, STEP inh 61.3 | Scp1 confirm 59.9 | MG interference inactive | Scp1 DSF 6.1
CC(C)NC(=O)N[C@@H]1CC[C@@H](CC(=O)NC2Cc3ccccc3C2)O[C@@H]1CO	none (no result: Scp1 inh, STEP inh, SUMO1-SIM PPI, DNMT1 inh, LMPTP inh)
CC(C)NC(=O)N(C)C[C@@H]1Oc2ccc(NC(=O)Nc3cccc4ccccc34)cc2C(=O)N([C@@H](C)CO)C[C@H]1C	none (no result: Scp1 inh, STEP inh, SUMO1-SIM PPI, DNMT1 inh, LMPTP inh)
Cc1noc(C)c1NC(=O)N(C)C[C@@H]1Oc2c(NC(=O)Nc3ccc(F)cc3)cccc2C(=O)N([C@H](C)CO)C[C@H]1C	none (no result: Scp1 inh, STEP inh, SUMO1-SIM PPI, DNMT1 inh, LMPTP inh)
C[C@H](CO)N1C[C@H](C)[C@@H](CN(C)S(C)(=O)=O)Oc2c(NC(=O)c3ccncc3)cccc2C1=O	Scp1 inh 55 | Scp1 confirm inactive | MG interference inactive
C/C(=N\Nc1cc(C)nc(-c2ccccc2O)n1)c1ccccc1	none (no result: F508del corr)
CCCN(C(=O)c1cc2c(s1)CCC2)c1c(N)n(Cc2ccccc2)c(=O)[nH]c1=O	Scp1 inh 53.1, DNMT1 inh 52.5 | Scp1 confirm 45.8 | MG interference inactive | Scp1 DSF inactive
C[C@H]1CN([C@@H](C)CO)C(=O)Cc2cc(NS(=O)(=O)c3cccs3)ccc2O[C@@H]1CN(C)CC1CC1	none (no result: Scp1 inh, STEP inh, SUMO1-SIM PPI, DNMT1 inh, LMPTP inh)
S=C1NC[C@H](Cc2ccccc2)N1CCCCC1CCCCC1	none
Cc1cc(C)n2c(SC/C(O)=C(\C#N)c3nc4ccccc4[nH]3)nnc2n1	Scp1 inh 76.1 (no result: F508del corr) | Scp1 confirm 63.2 | MG interference inactive | Scp1 DSF 11.3
C[C@H](CO)N1C[C@H](C)[C@H](CN(C)C(=O)C2CC2)Oc2ncc(C#CC3CCCC3)cc2C1=O	none (no result: Scp1 inh, STEP inh, SUMO1-SIM PPI, DNMT1 inh, LMPTP inh)
CC(C)C[C@H]1CN([C@@H](CC(C)C)CN2CCCC2CN2C(=S)NC[C@@H]2Cc2ccc(O)cc2)C(=S)N1CCc1ccccc1 (stereo partly specified)	none
C[C@@H]1CN([C@H](C)CO)C(=O)c2cccc(NS(=O)(=O)c3ccccc3)c2O[C@@H]1CN(C)S(=O)(=O)c1ccc(Cl)cc1	none (no result: Scp1 inh, STEP inh, SUMO1-SIM PPI, DNMT1 inh, LMPTP inh)
COc1ccc2c(C)cc(SCC(=O)Nc3nsc(-c4ccc(C)cc4)n3)nc2c1	none
O=C(NCC[C@@H]1CC[C@@H](NC(=O)Nc2cc(F)ccc2F)[C@@H](CO)O1)Nc1ccc(F)cc1	none (no result: Scp1 inh, STEP inh, SUMO1-SIM PPI, DNMT1 inh, LMPTP inh)
CO[C@H]1CN(C)C(=O)c2cc(NC(=O)Nc3ccc(Cl)cc3)ccc2OC[C@H](C)N(C(=O)Nc2c(C)noc2C)C[C@H]1C	none (no result: Scp1 inh, STEP inh, SUMO1-SIM PPI, DNMT1 inh, LMPTP inh)
CCN1C(=NCCOC)N[C@@H](c2cccc(C(F)(F)F)c2)C(C(=O)OC)=C1C	Scp1 inh 56.1 | Scp1 confirm inactive | MG interference inactive
C[C@@H]1CN([C@H](C)CO)S(=O)(=O)c2ccc(-c3cccc(F)c3)cc2O[C@H]1CN(C)CC1CC1	none (no result: Scp1 inh, STEP inh, SUMO1-SIM PPI, DNMT1 inh, LMPTP inh)
Cc1ccc(NC(=O)CSc2ncc(-c3ccccc3)n2C(=O)c2ccccc2)cc1	none (no result: F508del corr)
CC(C)NC(=O)N[C@@H]1CC[C@H](CC(=O)NCCN2CCCC2)O[C@H]1CO	none (no result: Scp1 inh, STEP inh, SUMO1-SIM PPI, DNMT1 inh, LMPTP inh)
COc1cc(Cl)c(C)cc1NC(=O)CSc1sc2c(O)cc(=O)[nH]c2c1C#N	Scp1 inh 65 | Scp1 confirm 76 | MG interference inactive | Scp1 DSF 13
Cc1ccc2[nH]c3c(=O)n(CC(=O)NCc4ccco4)ncc3c2c1	Scp1 inh 52.0 | Scp1 confirm inactive | MG interference inactive
C[N+]1(CC2COC3(CCCCC3)O2)CCCCC1 (stereo unspecified)	Scp1 inh 108 | Scp1 confirm 75 | MG interference inactive | Scp1 DSF inactive
COc1ccccc1N1CCN(C(=O)C(C)CS(=O)(=O)c2ccc3c(c2)NC(=O)CS3)CC1 (stereo unspecified)	Scp1 inh 59 | Scp1 confirm 63 | MG interference inactive | Scp1 DSF inactive
C[n+]1ccccc1C1CCCC/C1=N\NC(N)=S (stereo unspecified)	Scp1 inh 112.6 | Scp1 confirm 99.7 | MG interference inactive | Scp1 DSF inactive
CCOC(=O)N(O)c1ccc(C=Cc2ccccc2)cc1	Scp1 inh 59.2 | Scp1 confirm 50.4 | MG interference inactive | Scp1 DSF inactive
Cc1cn(C2CCCCO2)c(=O)nc1NO (stereo unspecified)	none
